# Screens: PubChem, The Scripps Research Institute Molecular Screening Center
# HTR1E antagonist – blocks the human 5-HT1E serotonin receptor | hit rate 0.99% among 65,000 | inhibition, % at 6 µM | AID 571 | CHO 5-HT1E Ga15 NFAT-bla reporter, FRET, antagonist;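 active = inhibition above a set limit, the mean inhibition across every tested compound plus 3 SD, cut at about 29% in these data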;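 note: signal is the 460 over 535 nm emission ratio of beta-lactamase substrate; 0% = agonist plus DMSO wells and 100% = wells without agonist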
# S1P3 ag – agonists of human S1P3 receptor. Q99500. S1P3 NFAT-BLA reporter cells, agonism, FRET ratio; relative to 1 µM S1P, basal subtracted. activation, % at 4.5 µM. hit rate 0.1% among 60,000. AID 373;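 active = activation above the screen-wide mean plus 3 SD, cut at about 4.5% in these data, passing the limit was not always enough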
#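 material = human S1P3 NFAT-BLA reporter CHO cells | schedule = 4 h compound at 37 °C, 2 h substrate at RT | measured by = fluorescent BLA substrate, ex 405 nm, em 460/535 nm ratio | controls = 1 µM S1P reference | replication = primary once, confirmation triplicate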
# HTR1E agonist – activates the human 5-HT1E serotonin receptor | activation, % at 6 µM | hit rate 0.69% among 65,000 | AID 574 | CHO 5-HT1E Ga15 NFAT-bla reporter, FRET; 0% DMSO wells, 100% control agonist wells;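 active = activation above a set limit, the screen-wide mean activation plus 3 SD, cut at about 8.5% in these data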;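 note: 100% = positive control agonist at 1 µM giving full maximal response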
# 5HT1a antag – antagonists of human 5-HT1a serotonin receptor; CHO 5-HT1a Ga15 NFAT-bla reporter, antagonist mode; hit rate 0.68% among 62,000; inhibition, % at 10 µM; P08908;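 active = inhibition above the mean of all tested compounds plus 3 SD, cut at about 43% in these data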;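 note: receptor stimulated by 5-CT agonist at 100 nM near EC80; beta-lactamase reporter measured by ratiometric fluorescence of a cleavable substrate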
# Target sequence (P08908 whole entry, looked up): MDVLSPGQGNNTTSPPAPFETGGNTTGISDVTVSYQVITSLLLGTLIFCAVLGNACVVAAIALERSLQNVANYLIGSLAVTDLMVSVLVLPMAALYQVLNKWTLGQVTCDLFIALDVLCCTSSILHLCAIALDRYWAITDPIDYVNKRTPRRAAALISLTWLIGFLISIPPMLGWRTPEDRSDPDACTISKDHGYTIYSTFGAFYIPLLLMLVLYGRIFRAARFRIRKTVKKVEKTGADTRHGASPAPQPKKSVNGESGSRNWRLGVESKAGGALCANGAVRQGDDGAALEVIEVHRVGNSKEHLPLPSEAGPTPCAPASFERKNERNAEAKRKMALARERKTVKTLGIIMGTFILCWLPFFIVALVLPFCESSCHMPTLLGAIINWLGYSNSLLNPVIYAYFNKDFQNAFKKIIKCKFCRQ
# S1P1 ag pot – agonists and agonism potentiators of human S1P1 receptor; P21453; AID 449; activation, % at 9.5 µM; hit rate 0.57% among 56,000; S1P1 CRE-bla cells, forskolin, beta-lactamase FRET, potentiator mode; S1P1 agonist co-added at EC20, 2 nM; 100% = saturating reference agonist, 0% = basal;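 active = activation above a cutoff set at the mean activation of all tested compounds plus 3 SD, cut at about 54% in these data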;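 note: forskolin at 4 µM as EC80 and the EC20 agonist is SEW2871; 100% = SEW2871 at its EC100 plus forskolin at EC80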
# HTR1A agonist – activates the human 5-HT1a serotonin receptor; hit rate 0.56% among 65,000; activation, % at 10 µM; P08908; CHO 5-HT1a Ga15 NFAT-bla reporter, FRET ratio; 0% basal, 100% maximal reference agonist;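 active = activation above the screen-wide mean activation plus 3 SD, cut at about 19% in these data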;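 note: 0% = DMSO wells and 100% = 5-CT at EC100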
# Active calls of the source: *; nt = no result given. Rows were chosen to be rich in hits. Some 3% of all compounds tested hit in one or more screens of this group.
SMILES,HTR1E antagonist,S1P3 ag,HTR1E agonist,5HT1a antag,S1P1 ag pot,HTR1A agonist
CC1(C)Cc2c(C#N)c(NCCc3ccccc3)nc(-c3ccco3)c2CO1,-53.1,11.7,9.1*,nt,-20.9,49.5*
O=C(c1cc(-c2ccccc2)on1)N1CCN(C(=O)c2ccco2)CC1,-2.8,-0.2,-0.1,7.3,-25.5,-4.2
COc1ccc(-c2nc3cc(NC(=O)Cc4ccc(OC)c(OC)c4)ccc3o2)cc1,7.3,-1.1,0.5,9.5,80.7*,5.8
CC1=CCC2C(=O)N(c3ccc(C)c(Br)c3)C(=O)C2C1 (stereo not given),-3.5,-1.3,13.1*,-1.7,-2.3,13.3
COc1ccc(NC(=O)C2CCN(Cc3cnn(-c4ccccc4)c3-n3cccc3)CC2)cc1OC,1.4,nt,-0.4,13.0,nt,-1.5
CCn1ncc(C2=NOC(C(=O)NCc3ccc(Cl)cc3)C2)c1C (stereo not given),58.4*,-1.1,-0.9,42.0,-16.5,-4.9
Cc1cc(C)cc(OCC(=O)Nc2cccc(-c3nnc(-c4ccco4)o3)c2)c1,-8.5,0.5,0.3,-12.2,nt,19.6*
Cc1cc(OCC(=O)Nn2cnnc2)ccc1Br,5.0,-0.1,-0.5,nt,-17.5,-3.2
COc1cc2c(cc1OC)/C(=C/C#N)NC(C)(C)C2,43.9*,-0.3,-1.4,46.1*,-15.0,-0.7
Cc1ccc(NC(=O)c2cc(-c3cccc(O)c3)on2)cc1C,-13.2,0.7,0.1,7.9,-7.2,0.4
CC(=O)Nc1cccc(NC(=O)c2sc3ncn(CC(=O)N4CCCCC4)c(=O)c3c2C)c1,-9.4,0.4,-0.7,-5.0,-16.8,-3.4
Cc1nc(SCC(=O)c2ccccc2)c(C#N)c(-c2ccco2)c1C(=O)NCc1ccco1,-2.1,-1.1,0.6,nt,-3.4,0.3
N#Cc1ccc(Oc2cccnc2)cc1C#N,-2.3,-0.3,0.3,-5.6,nt,1.0
CC[N+](C)(C)c1cccc(O)c1,8.9,-0.5,5.3,nt,8.1,-2.6
COc1ccc(C(=O)c2no[n+]([O-])c2C(=O)c2ccc(OC)cc2)cc1,-3.7,-0.3,0.0,-2.0,-7.4,0.8
O=S1(=O)CC(O)C(Nc2ccccc2Cl)C1 (stereo not given),3.2,-0.6,-0.1,-14.1,-29.8,-2.4
C=CCS/C(=N\n1cnc2ccccc2c1=O)N1CCCCC1,1.7,-0.8,0.3,1.1,1.7,99.0*
COCC(C)NCc1ccccc1C (stereo not given),-4.0,-1.1,0.5,-17.8,-5.5,0.0
CC[C@@H](C)[C@H](NC(=O)OC(C)(C)C)c1nnc(S(=O)(=O)Cc2cc(C)ccc2C)o1,35.1*,-2.1,-0.1,57.4*,24.9,1.0
Cc1ccc(/C=c2/sc3nnc(-c4ccccc4Cl)n3c2=O)o1,-0.4,-1.1,0.5,45.5*,-5.1,0.2
CCN(CC)C(=O)CN(C#N)c1nc(NC(C)C)nc(NC(C)C)n1,-11.5,-0.7,-0.1,nt,8.2,-0.9
O=C(CSc1nnc(Cc2cccs2)n1Cc1ccco1)Nc1cc(Cl)cc(Cl)c1,-5.9,-0.1,1.2,45.6*,7.1,3.4
N=c1n(CCN2CCCC2)c2ccccc2n1CC(O)c1ccco1 (stereo not given),5.7,-0.1,0.4,2.1,-3.7,0.8
CC(C)Oc1ccc(CNC2CCOC(C)(C)C2)cc1 (stereo not given),2.4,-0.6,-0.4,-9.1,4.3,0.0
C=CCn1c(N)c(C(=O)OC(C)(C)C)c2nc3ccccc3nc21,11.5,-2.4,1.8,nt,-17.6,3.6
SMILES,HTR1E antagonist,S1P3 ag,HTR1E agonist,5HT1a antag,S1P1 ag pot,HTR1A agonist
CC(C)C(OC(=O)c1cccs1)C(=O)NCc1ccco1 (stereo not given),12.0,-1.5,-0.7,24.5,-12.4,-2.6
Cc1onc(-c2ccccc2Cl)c1C(=O)NCCn1c(C)cc2ccccc21,5.2,-0.1,0.2,18.6,16.6,-1.3
OCCOCCn1c(-c2ccccc2)nc(=S)c2c1CCCC2,8.5,0.2,0.8,-6.0,-12.2,-1.7
Cc1occc1-c1nnc(SCC(=O)NC(C)(C)C)n1C(C)c1ccccc1 (stereo not given),-0.3,0.2,43.2*,10.1,7.0,1.1
C=CCn1c(N)c(C(=O)Nc2ccccc2)c2nc3ccccc3nc21,1.4,4.0,6.2,nt,-59.9,26.9*
COc1ccccc1OCC(O)Cn1c(=N)n(CCN2CCCCC2)c2ccccc21 (stereo not given),5.5,nt,-0.7,71.2*,nt,0.1
CCCC(=O)Nc1ccc2oc(-c3ccncc3)nc2c1,2.0,-1.1,0.0,-2.3,-12.7,1.1
O=C1CSC(c2ccccc2F)N1CCN1CCCCC1 (stereo not given),2.9,-0.4,1.4,8.1,-23.0,-1.1
CCOc1ccccc1C(=O)Nc1nnc(C(C)C)s1,32.6*,-0.1,-0.3,8.7,-19.4,-1.2
COc1cccc(CNc2nc3ccccc3n2CCN2CCCCC2)c1OC,3.5,-1.8,0.8,42.6*,-9.3,-2.0
COc1ccc(C(C)C)cc1S(=O)(=O)NCc1ccccn1,-8.5,-1.4,-1.1,-0.3,-13.7,-1.4
CC1(C)Cc2c(c(N3CCCC3)nc3sc4c(N5CCN(CCO)CC5)ncnc4c23)CO1,40.8*,nt,0.9,-6.4,nt,5.6
O=C(Nc1cccc(C(F)(F)F)c1)C1CCCN1S(=O)(=O)c1cccc2cccnc12 (stereo not given),5.5,-0.1,-0.8,-9.9,71.2*,-1.8
CC(=O)Nc1cccc(NC(=O)CCCC(=O)O)c1,3.7,-1.2,28.3*,4.7,-21.0,-3.0
Cc1cc(N2CCOCC2)nc(SCC(=O)c2ccccc2)n1,1.8,nt,0.0,-5.8,nt,1.9
Nc1nonc1C(=O)NCCNC(=O)c1cccs1,-3.0,-0.6,-0.7,2.4,-17.9,-3.6
COc1ccc(N2CCN(C(=O)CCNS(=O)(=O)c3ccc(Br)s3)CC2)cc1,3.2,0.7,0.1,-9.9,14.4,-1.0
Cc1cccc(N2CCN(C(=O)CSCc3c(C)noc3C)CC2)c1C,1.5,-1.4,1.2,17.4,81.7*,-0.7
O=C(Cn1nnc(-c2cccc(C(F)(F)F)c2)n1)NC1CCCC1,-7.1,-1.4,-0.1,-10.5,-21.1,-3.5
Oc1ccc(-c2nnc(SCC3CCCCC3)o2)cc1,-15.0,2.9,0.6,22.3,113.0*,1.8
